Results published in article PMC3594138 (Bioorganic & medicinal chemistry letters, 2013).
Where two headings read alike, the source gives them in different places.

How the values were obtained:
[1] = rats, t = 30 min, n = 5, mean ± SD; cited from earlier work
[2] = test system: isolated rat heart; settings: uptake-2 blocked pharmacologically; cited from earlier work
[3] = Biodistribution studies in rats; format: in vivo, rat; settings: t = 30 min after intravenous injection, n = 5, mean ± SD
In short: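 Rats received the fluorine-18 labelled test compound by intravenous injection. Tissue radioactivity was determined 30 min later and expressed as % injected dose/g, with n = 5 each.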

[4] = MicroPET imaging study in rhesus macaque; format: in vivo, rhesus macaque monkey; settings: PET

Compound | Tissue concentration, adrenal medulla [1] [% injected dose/g] | Tissue concentration, blood [1] [% injected dose/g] | Tissue concentration, liver [1] [% injected dose/g] | Tissue concentration, lung [1] [% injected dose/g] | Tissue concentration, spleen [1] [% injected dose/g] | Major Clearance T1/2 [2] [h] | Neuronal uptake rate Kup [2] [ml/min/g wet] | also measured
N=[11C](N)NCCc1ccc(F)c(O)c1 [[^11C]4F-MHPG, [^11C]4-fluoro-m-hydroxyphenethylguanidine] | 0.56 ± 0.21 | 0.08 ± 0.01 | 1.22 ± 0.18 | 0.56 ± 0.15 | 0.52 ± 0.10 | > 73 | 0.72 | Tissue concentration, left ventricle [1]: 1.77 ± 0.27 % injected dose/g
N=C(N)NCCc1ccc([18F])c(O)c1 [[^18F]4F-MHPG, [^18F]4-fluoro-m-hydroxyphenethylguanidine] |  |  |  |  |  |  |  | Tissue concentration, adrenal medulla [3]: 0.54 ± 0.08 % injected dose/g; Tissue concentration, blood [3]: 0.07 ± 0.01 % injected dose/g; Tissue concentration, left ventricle [3]: 1.45 ± 0.13 % injected dose/g; Tissue concentration, liver [3]: 1.14 ± 0.16 % injected dose/g; Tissue concentration, lung [3]: 0.43 ± 0.08 % injected dose/g; Tissue concentration, spleen [3]: 0.56 ± 0.10 % injected dose/g; Retention of the tracer in the lungs [4]: essentially no retention; Uptake in the liver relative to cardiac uptake [4]: a little lower than the cardiac uptake; Activity in the vertebrae of the spine (in vivo defluorination) ([4]; sagittal images): little or no activity
N=C(N)NCc1ccc([18F])cc1 [[^18F]PFBG, p-[^18F]fluorobenzylguanidine] |  |  |  |  |  | 0.53 ± 0.06 |  | 
N=C(N)NCc1cccc([123I])c1 [[^123I]MIBG, [^123I]-m-iodobenzylguanidine] |  |  |  |  |  | 3.5 ± 1.8 |  | 
NC(N)=NCc1cccc([125I])c1 [[^125I]MIBG] | 1.53 ± 0.08 | 0.10 ± 0.01 | 1.19 ± 0.06 | 2.31 ± 0.19 | 0.85 ± 0.06 |  |  | 
[^11C]-(−)-m-hydroxyephedrine [[^11C]HED] |  |  |  |  |  |  | 2.7 ± 0.4 | 
